Laboratory results as given in PubChem BioAssay AID1040 (The Scripps Research Institute Molecular Screening Center, 2008).
Screen size: about 200,000 compounds; about 2,000 (1%) were called active. Shown is part of a subset that was picked to be rich in actives. Values without a mark were called inactive.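 Rule for the calls: active = inhibition above the campaign mean inhibition of all tested compounds plus 3 SD (cut at about 20% in these data); inactive = the rest.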

target: Neuropeptide Y receptor type 1 (Homo sapiens) (UniProt P25929); experiment: blockers of human neuropeptide Y Y1 receptor – cell-based, primary screen (AID 1040); details: HEK293-CNG Y1 cells, membrane potential fluorescence; at 3.6 µM; hits give high values; NPY at EC95, then isoproterenol;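 note: 0% = DMSO wells given NPY plus isoproterenol and 100% = isoproterenol alone without NPY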
Method in brief: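 System: HEK293 cells with Y1 receptor plus CNG channel / Probe or stimulus: NPY 25 nM then isoproterenol 1 µM plus Ro 20-1724 25 µM / Compound: one concentration, 3.6 µM, in 0.4% DMSO / Schedule: compound incubation 1 h at room temperature, readout 45 min post-stimulation / Measured by: membrane potential fluorescence / Read-out: % inhibition of NPY effect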

Sequence of Neuropeptide Y receptor type 1 (Homo sapiens) (P25929 whole entry, looked up): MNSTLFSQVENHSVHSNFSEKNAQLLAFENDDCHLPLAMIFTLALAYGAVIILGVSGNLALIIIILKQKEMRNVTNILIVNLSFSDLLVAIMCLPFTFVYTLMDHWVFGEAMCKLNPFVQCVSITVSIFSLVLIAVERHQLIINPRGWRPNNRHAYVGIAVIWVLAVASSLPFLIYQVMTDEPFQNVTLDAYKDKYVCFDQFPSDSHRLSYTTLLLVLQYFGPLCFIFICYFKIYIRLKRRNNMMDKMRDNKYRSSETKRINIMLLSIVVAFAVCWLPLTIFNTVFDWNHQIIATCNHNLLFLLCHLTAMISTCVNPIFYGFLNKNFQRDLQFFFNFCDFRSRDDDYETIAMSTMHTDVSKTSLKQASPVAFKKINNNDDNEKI

| Compound | inhibition |
| --- | --- |
| C/C(=N\NC(=S)NCc1ccccc1)c1ccc(Cl)cc1 | 21.7% (active) |
| COc1cc(NC(=S)N2CCCC(C)C2)cc(OC)c1OC (stereo not given) | -1.31% |
| O=C(N/N=C/c1ccc(Br)o1)c1cncc(Br)c1 | 0.31% |
| CC(C)(C)NCc1cc(Br)ccc1OC1CCCC1 | 37.7% (active) |
| COc1ccc(-n2nc(C(=O)Nc3cc(OC)c(OC)c(OC)c3)c3ccccc3c2=O)c(OC)c1 | 1.85% |
| c1ccc(-c2oc3ncnc(N4CCOCC4)c3c2-c2ccccc2)cc1 | 4.24% |
| CCCc1[nH]nc2c1C(C1CC=CCC1)C(C#N)=C(N)O2 (stereo not given) | -5.43% |
| Cc1nn(C)c(C)c1Sc1ccccc1N | -0.64% |
| COc1ccccc1Nc1ncnc2c1oc1ccccc12 | 21.3% (active) |
| COCCNC(=O)C(c1ccc(C)o1)N(Cc1ccccc1)C(=O)Cn1nnc2ccccc21 (stereo not given) | 7.77% |
| O=C(c1cccc(S(=O)(=O)Nc2ccccc2Cl)c1)N1CCN(C(=O)c2ccco2)CC1 | -2.11% |
| CC1CC1C(=O)OCC(=O)c1c(N)n(C)c(=O)n(C)c1=O (stereo not given) | 0.59% |
| CC1CN(CCOc2ccccc2[N+](=O)[O-])CC(C)O1 (stereo not given) | -1.43% |
| Fc1ccc(-c2nnc(CSc3nnc(-c4ccc5c(c4)OCO5)o3)o2)cc1 | 29.9% (active) |
| CC1CCN(S(=O)(=O)c2ccc3ncn(CC(=O)N(C)C4CCCCC4)c(=O)c3c2)CC1 | 4.79% |
| Cc1cc2c(c(=O)n1C)C(C(C)C)C(C#N)=C(N)O2 (stereo not given) | 9.44% |
| COc1ccc(OC)c(NC(=O)CSc2nc3cccnc3n2C)c1 | 10.8% |
| CC(Nc1nc(N2CCCC2)nc2ccccc12)c1ccccc1 (stereo not given) | 32.6% (active) |
| CCc1cccc(NC(=O)CCNS(=O)(=O)c2cccc3nonc23)c1 | 0.89% |
| COc1ccc2c3c(c(=O)oc2c1OCC(=O)C(C)(C)C)CCCC3 | 10.2% |
| O=C(O)CSc1nccn1-c1cccc(Cl)c1 | 7.38% |
| O=C(CN1CCN(C(=O)c2ccco2)CC1)Nc1ccc2c(c1)OCO2 | 0.97% |
| O=C(Nn1c(SCc2ccc([N+](=O)[O-])cc2)nc2ccccc2c1=O)c1ccc(F)cc1 | 3.79% |
| Cc1cccc(NC(=S)Nc2ccc(Cl)c(Cl)c2)c1 | 1.7% |

| Compound | inhibition |
| --- | --- |
| O=C(CC1CCCCC1)NCc1ccc(F)cc1 | -0.26% |
| CC(=O)N1CCN(S(=O)(=O)c2cccc(C(=O)NC3CCC(C)CC3)c2)CC1 (stereo not given) | 1.65% |
| Cc1ccc(OCC(=O)Nc2cccc3c2CCCC3)cc1C | 21.6% (active) |
| Cc1ccc(-c2cc(C(=O)N3CCc4ccccc4C3)no2)cc1 | 28.6% (active) |
| COCCn1c(-c2ccc(OC)c(OC)c2)nc2ccccc21 | 1.65% |
| CC(=O)c1ccc(N2CCN(S(=O)(=O)c3c(C)[nH]c(=O)[nH]c3=O)CC2)cc1 | -3.11% |
| O=C(O)c1ccccc1-c1ccccc1C(=O)Nc1nccs1 | 2.4% |
| COc1ccc(C2CC(=O)Nc3sc(=N)c4c(N)c(C#N)c(N)nc4c32)cc1OC (stereo not given) | 60.1% (active) |
| O=C(COC(=O)C1CC2C=CC1C2)Nc1ccccc1 (stereo not given) | -2.39% |
| COc1ccc(CS(=O)/C(Cl)=C(/Cl)C(=O)Nc2ccc(OC)nc2)cc1 (stereo not given) | 11.2% |
| COC(=O)c1ccc(CSc2ccccc2C)o1 | -3.04% |
| CCC(=O)c1c[nH]c(C(=O)NCC2CCCO2)c1 (stereo not given) | 55.6% (active) |
| COc1ccc(CCNc2nc(-c3cccc(NC(C)=O)c3)cs2)cc1OC | 6.08% |
| COC(=O)c1ccc(NC(=S)NN2CCOCC2)cc1 | 4.27% |
| Cc1ccc(SCCC(=O)OCC(=O)Nc2ncc(Cl)cc2Cl)cc1 | 20.4% (active) |
| O=C(O)/C=C/c1cn(Cc2ccccc2)nc1-c1cccs1 | 20.8% (active) |
| COc1ccc(CN(CC(=O)NC2CCCC2)C(=O)CCC(=O)Nc2cc(C)on2)cc1 | 1.61% |
| COc1ccc(OC)c(CNC(=O)C2CCCN(c3nc4ccccc4o3)C2)c1 (stereo not given) | 7.8% |
| CSc1ccc(S(=O)(=O)NC2CCCCC2)cc1 | -0.27% |
| CCC(C)[C@@H](C(=O)N1CCNCC1)n1cc(CCCCN)nn1 (stereo not given in full) | 1.85% |
| CCn1ccnc1CN1CCCC(C(=O)c2ccc3c4c(cccc24)CC3)C1 (stereo not given) | 3.36% |
| Cc1ccc(C)c(NC(=S)NCC(c2cccnc2)N2CCOCC2)c1 (stereo not given) | 0.28% |
| Cc1cc(C)cc(C(=O)NC(=S)Nc2ccc3[nH]c(=O)[nH]c3c2)c1 | 6.81% |
| C=CCn1c(CNC(=O)c2ccco2)nnc1SCC(=O)c1ccc(OC)cc1 | 0.4% |

| Compound | inhibition |
| --- | --- |
| CCCSc1nc(NCc2ccco2)c2c3c(sc2n1)COC(C)(CC)C3 (stereo not given) | 30.4% (active) |
| CC(=O)N(CCCN(C)C)c1nc2ccc(C)cc2s1 | -0.43% |
| Cc1cc(C)c(NC(=O)C[N+](C)(C)CC(O)COc2cccc3ccccc23)c(C)c1 (stereo not given) | -12.8% |
| CCOc1ccc(CCNC(=O)C2=C(C)C(=O)OC23CCC(C)CC3)cc1OCC (stereo not given) | 8.46% |
| COc1ccc(/C=N/NC(=O)Cn2cc(C(F)(F)F)ccc2=O)cc1 | 0.12% |
| CO/N=C/c1cn(-c2ccc(Cl)cc2)nn1 | -3.05% |
| CCS(=O)(=O)n1nc(-c2ccc(OC)cc2)nc1SC | 3.74% |
| O=C(CC1SCCNC1=O)Nc1ccc(Cl)cc1 (stereo not given) | 6.74% |
| O=C(NC(c1ccccc1)c1ccccc1)N1CCN(CCO)CC1 | 3.34% |
| CSc1cccc(NC(=S)N(Cc2ccccc2)Cc2ccccn2)c1 | 5.5% |
| CC(=O)Nc1ccc(NC(=O)C(C)OC(=O)c2ccccc2C(=O)c2ccc(Cl)c([N+](=O)[O-])c2)cc1 (stereo not given) | 0.15% |
| CCc1ccc(CNC(=O)C2CCCN(c3nc4ccccc4o3)C2)cc1 (stereo not given) | 26.4% (active) |
| Cc1cccc(C)c1OCC(O)CN1CCCCC1 (stereo not given) | 6.39% |
| O=C(CC1NCCNC1=O)Nc1cc(Cl)cc(Cl)c1 (stereo not given) | 0.62% |
| CN(Cc1ccccc1)Cc1ccccc1F | 0.6% |
| CCC1(CC)NC(=O)N(CC(=O)OCC(=O)NC(=O)c2ccccc2)C1=O | 1.96% |
| CCOC(=O)c1cccnc1NC(=O)c1ccncc1 | -1.05% |
| COC(=O)c1ccc(COC(=O)c2cnccn2)cc1 | -0.5% |
| CCC1(C)Cc2c(sc3nc(SC)nc(N)c23)CO1 (stereo not given) | -1.88% |
| CCCC(=O)Nc1ccc(Cl)c(NC(=O)c2ccc(Br)o2)c1 | -1.88% |
| CC(Oc1ccc2ccccc2c1)C(=O)NNC(=S)NC(=O)c1ccco1 (stereo not given) | 21.9% (active) |
| CCNC(=O)COC(=O)/C=C/c1c(C)nn(Cc2cccc(OC)c2)c1Cl | 9.4% |
| Cn1c(=O)c2c(ncn2CCc2ccccc2)n(C)c1=O | -0.86% |
| O=C(/C=C/c1ccccc1)Nc1nnc(SCC(=O)c2ccc3ccccc3c2)s1 | -1.51% |

| Compound | inhibition |
| --- | --- |
| OCCCN1c2ccccc2Nc2nnc(-c3ccccc3)cc21 | -7.91% |
| O=C(c1cc(-c2ccccc2O)on1)N1CCCC1 | -3.05% |
| O=C(CN1CCN(c2ccc(O)cc2)CC1)NC1CCCc2ccccc21 (stereo not given) | 4.77% |
| O=C(NCc1ccccn1)c1cc(-c2ccccc2Cl)on1 | 9.55% |
| Cc1occc1C(=O)N1CCCc2ccccc21 | 1.99% |
| O=C(Cc1cccs1)N(CC1CCCO1)C1(C(=O)NC2CCCCC2)CCCCC1 (stereo not given) | 50.3% (active) |
| Cc1cc(C)c2c(-n3cccc3)c(NC(=O)OCc3ccccc3)sc2n1 | 36.9% (active) |
| Cc1ccc(-n2nc3c(c2NC(=O)CCC2CCCCC2)CS(=O)C3)cc1 (stereo not given) | 8.28% |
| COc1ccc(NC(=O)CCNS(=O)(=O)c2ccc3c(c2)c(=O)n(C)c(=O)n3C)cc1OC | 5.39% |
| COc1ccc(-c2oc3ncn(Cc4ccco4)c(=N)c3c2-c2ccc(OC)cc2)cc1 | 31.4% (active) |
| S=c1[nH]nc(Nc2ccccc2)s1 | 7.84% |
| COc1cc(OC)c(C(=O)Nc2ccccc2-c2ccccc2)cc1OC | 2.51% |
| CS(=O)(=O)n1nc(-c2ccccc2)nc1NCc1ccco1 | -0.86% |
| ClC1(Cl)CC1CSc1ncn[nH]1 (stereo not given) | 3.1% |
| CCCOc1ccc2c3c(c(=O)oc2c1OCCC)CCC3 | 21.1% (active) |
| OCC1(CCc2ccccc2)CCN(Cc2ccc3nsnc3c2)CC1 | 22.8% (active) |
| O=C(Nc1ccncc1)c1cc(-c2ccccn2)nc2ccc(Br)cc12 | -2.88% |
| CCOC(=O)N1CCN(C(=O)c2cnc3n(c2=O)CCS3)CC1 | -1.03% |
| CCCS(=O)(=O)N1CCCC(C(=O)N2CCN(c3ccccc3)CC2)C1 (stereo not given) | 0.57% |
| Cc1ccc(OCC(=O)Nn2cnc3ccccc32)cc1 | 8.06% |
| O=C1C2N=NN(CC(=O)N3N=C(c4cccc5ccccc45)CC3c3ccccc3)C2C(=O)N1c1ccccc1 (stereo not given) | 6.21% |
| O=C(Nc1ccc(N2C(=O)c3cccc4cccc(c34)C2=O)cc1)c1ccc(N2CCCCC2)c([N+](=O)[O-])c1 | -0.12% |
| COC(=O)c1nc2n(n1)C(c1ccc([N+](=O)[O-])cc1)C(C(=O)Nc1ccc(Cl)cc1)=C(C)N2 (stereo not given) | -1.89% |
